Measurements from ChEMBL document CHEMBL1155025, “Xanthones from the botanical dietary supplement mangosteen (Garcinia mangostana) with aromatase inhibitory activity” (J Nat Prod, 2008).

Key:
[1] = molecular target: T1, Aromatase (Homo sapiens, UniProt P11511); assay: Inhibition of aromatase over-expressed in human SKBR3 cells; format: cell-based, SK-BR-3
T1 sequence (P11511 whole entry): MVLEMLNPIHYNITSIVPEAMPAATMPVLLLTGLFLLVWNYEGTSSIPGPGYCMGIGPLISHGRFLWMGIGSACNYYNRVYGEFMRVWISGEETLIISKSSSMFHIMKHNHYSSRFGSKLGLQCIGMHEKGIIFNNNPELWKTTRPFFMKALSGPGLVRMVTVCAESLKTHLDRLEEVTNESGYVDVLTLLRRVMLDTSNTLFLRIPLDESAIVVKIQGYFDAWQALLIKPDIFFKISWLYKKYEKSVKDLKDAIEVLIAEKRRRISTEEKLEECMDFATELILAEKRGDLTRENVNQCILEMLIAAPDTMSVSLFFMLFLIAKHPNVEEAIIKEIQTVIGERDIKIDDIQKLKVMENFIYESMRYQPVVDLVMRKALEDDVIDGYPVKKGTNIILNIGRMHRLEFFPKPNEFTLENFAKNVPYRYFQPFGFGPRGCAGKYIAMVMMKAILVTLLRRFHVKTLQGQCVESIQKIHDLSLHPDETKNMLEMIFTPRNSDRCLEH
How it was run: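 SK-BR-3 human breast cancer cells overexpressing aromatase were treated in triplicate at various concentrations (screen at 50 µM), with 0.1% DMSO as negative control and 10 nM letrozole as positive control. Read-out was pmol 3H2O formed per hour per 10^6 live cells. Percent control activity was calculated versus DMSO.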

[2] = molecular target: T1, Aromatase; assay: Inhibition of aromatase over-expressed in human SKBR3 cells at 50 uM relative to control; format: cell-based; parameters: scale not given: the % may be the effect or the level left; conditions: SK-BR-3, human; read-out: Activity
How it was run: (§1)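 SK-BR-3 human breast cancer cells overexpressing aromatase, treated in triplicate. 0.1% DMSO serves as negative control. Tritiated water formation is read as pmol 3H2O/h per 10^6 live cells and expressed as percent control activity versus DMSO.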

[3] = molecular target: T1, Aromatase; assay: Inhibition of aromatase in human placental microsomes at 20 ug/ml relative to control; parameters: species or system Placenta; scale not given: the % may be the effect or the level left
How it was run: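 Radiometric placental microsome assay with samples at 20 µg/mL in DMSO, in triplicate. 100 nM [1β-3H]androstenedione, pH 7.0 phosphate buffer, 5% propylene glycol, and NADPH-regenerating system. Reaction started with 50 µg microsomes, run 15 min at 37 °C, and stopped with CHCl3. 3H2O counted; percent control activity taken relative to DMSO.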

[4] = molecular target: T1, Aromatase; assay: Inhibition of aromatase in human placental microsomes; parameters: species or system Placenta
How it was run: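 Human term placental microsomes (50 µg, processed at 4 °C) incubated for 15 min at 37 °C with 100 nM [1β-3H]androstenedione in 0.1 M potassium phosphate pH 7.0, 5% propylene glycol, and NADPH-regenerating system. Quenched with CHCl3; 3H2O in aqueous layer counted by scintillation. IC50 derived from dose-response testing.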

[5] = system: SK-BR-3; assay: Cytotoxicity against human SKBR3 cells assessed as survival by MTT assay relative to control; format: functional
How it was run: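 MTT viability assay in SK-BR-3 human breast cancer cells that overexpress aromatase. Cells exposed to samples in DMSO, with DMSO as negative control. Six replicates. Read-out is percent cell survival relative to the DMSO control. IC50 obtained from a concentration–response curve.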

[6] = molecular target: T1, Aromatase; assay: Inhibition of aromatase over-expressed in human SKBR3 cells at 10 nM relative to control; format: cell-based; parameters: scale not given: the % may be the effect or the level left; conditions: SK-BR-3, human; read-out: Activity; how it was run: as §1

| Structure (SMILES) | activity at 50 µM [2] | Activity [3] | IC50 [4] | other results |
| --- | --- | --- | --- | --- |
| CC(C)=CCc1c(O)cc2oc3cc(O)c(O)c(CC=C(C)C)c3c(=O)c2c1O | -0.5% | 4.7% | 6.9 µM | IC50 [1]: 4.97 µM |
| COc1c(CC=C(C)C)c(O)c2c(=O)c3c(O)ccc(O)c3oc2c1CC=C(C)C |  | 55.1% |  |  |
| COc1c(O)cc2oc3cc(O)c4c(c3c(=O)c2c1CC=C(C)C)OC(C)(C)CC4 |  | 52.6% |  |  |
| CC(C)=CCc1c(O)c(CC=C(C)C)c2oc3c(O)cccc3c(=O)c2c1O [8-DEOXYGARTANIN] |  | 82.6% |  |  |
| COc1c(CC=C(C)C)c(O)c2c(=O)c3cccc(O)c3oc2c1CC=C(C)C [CUDRAXANTHONE G] |  | 57.8% |  |  |
| COc1c(O)cc2oc3cc(O)c(CC=C(C)C)c(O)c3c(=O)c2c1CCC(C)(C)O [GARCINONE D] | 50.7% | 10% | 5.2 µM | Survival [5]: 89.4% |
| CC(C)=CCc1c(O)cc2oc3c(CC=C(C)C)c(O)c(O)c(CC=C(C)C)c3c(=O)c2c1O [GARCINONE E] | 32.3% | 23.9% | 25.1 µM | Survival [5]: 52.3% |
| CC(C)=CCc1c(O)c(CC=C(C)C)c2oc3c(O)ccc(O)c3c(=O)c2c1O [GARTANIN] |  | 75.9% |  |  |
| N#Cc1ccc(C(c2ccc(C#N)cc2)n2cncn2)cc1 [LETROZOLE] |  |  |  | activity at 0.01 µM [6]: 7.4% |
| CC(C)=CCC/C(C)=C/Cc1c(O)cc2oc3c(O)cccc3c(=O)c2c1O [MANGOSTINONE] |  | 78.8% |  |  |
| COc1c(O)cc2oc3cc(O)c(CC=C(C)C)c(O)c3c(=O)c2c1CC=C(C)C [MANGOSTIN] | 59.4% | 22.2% | 20.7 µM | Survival [5]: 18.4% |
| CC(C)=CCC/C(C)=C/Cc1c(O)cc2oc3c(O)ccc(O)c3c(=O)c2c1O [SMEATHXANTHONE A] |  | 80.8% |  |  |
| CC(C)=CCc1c(O)cc2oc3c(CC=C(C)C)c(O)c4c(c3c(=O)c2c1O)C=CC(C)(C)O4 [TOVOPHYLLINE A] |  | 74.7% |  |  |
